# High-throughput results: PubChem, several laboratories
# APP 5'UTR act: activates APP 5'UTR luciferase reporter; 190,000 tested, 1% active; AID 1276; activation, % at 2 µM; SH-SY5Y APP 5'UTR luciferase reporter, luminescence; zero percent = DMSO vehicle wells;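 active means activation above a set limit, based on mean plus 3 SD of controls, cut at about 140% in these data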
# STAT3 blocker: reduces IL-6 driven STAT3 reporter signal; U3A cells, IL-6 STAT3-luciferase reporter, luminescence; host cell line lacks STAT1; inhibition, % at 5.5 µM; 190,000 tested, 0.89% active; AID 862;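 active means inhibition above the mean inhibition across all screened compounds plus 3 SD, cut at about 44% in these data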
# STAT1 act: increases IFN-gamma driven STAT1 reporter signal; 200,000 tested, 2.6% active; NIH 3T3 STAT1-luciferase reporter, luminescence; 100% = IFN-gamma alone, no compound; AID 932; activation (% of control), % at 5.5 µM;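 active means activation above the screen-wide mean activation plus 3 SD, cut at about 130% in these data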
# NF-kB expr up: compounds increasing NF-kB expression in human neuronal cells. 190,000 tested, 1.6% active. NF-kB reporter expression; active compounds read high. fold change at 12.5 µM; in the data active means fold change above about 3.3
# STAT3 act: activators of IL-6 induced STAT3 signaling; 190,000 tested, 0.91% active; activation (% of control), % at 5.6 µM; U3A cells, IL-6 STAT3-luciferase reporter, luminescence; 100% = signal with IL-6 EC80 alone;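 active means activation above the screen-wide mean of compound activation plus 3 SD, cut at about 130% in these data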
#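 Material: STAT1-lacking human U3A cells, STAT3 luciferase reporter | Benchmarks: IL-6-only wells as 100% reference | Probe or stimulus: IL-6 (33 ng/mL) | Timing: Compound 1 h, then IL-6 6 h at 37 °C | Detection: Luminescence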
# STAT1 blocker: STAT1 signaling inhibition | NIH 3T3 STAT1-luciferase reporter, IFN-gamma, luminescence | inhibition, % at 5.5 µM | 200,000 tested, 0.35% active;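 active means inhibition above a set limit, the mean inhibition across all tested compounds plus 3 SD, cut at about 34% in these data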
# STAT1 act conf: STAT1 activation, confirmation assay; 1,200 tested, 97% active; activation (% of control), % at 5.7 µM; shares compounds with STAT1 act; NIH 3T3 STAT1-luciferase reporter, IFN-gamma potentiation, luminescence; 100% = IFN-gamma EC80 alone, no compound;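 active means activation above a set limit carried over from the earlier primary STAT1 screen, cut at about 140% in these data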
# NFkB act: NF-kappaB activation in STAT1 activator counter-screen; shares compounds with STAT1 act; HEK293T NF-kB luciferase reporter, TNF-alpha stimulated, luminescence; 100% = TNF-alpha with vehicle only; 1,200 tested, 43% active; activation (% of control), % at 5.7 µM;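 active means activation above the mean of solvent-only control wells plus 3 SD, set per campaign, cut at about 130% in these data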;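 further: TNF-alpha given at a submaximal dose yielding about 80% of full reporter signal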
# STAT3 act STAT1c: activates human STAT3, counter-screen to STAT1 activators | U3A cells STAT3-luciferase reporter, IL-6, luminescence; cells lack STAT1; 100 = IL-6 alone, no compound effect | shares compounds with STAT1 act | AID 1316 | activation (% of control), % at 5.7 µM | 1,200 tested, 46% active;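 active means activation above the solvent-only control well mean plus 3 SD, set per plate batch, cut at about 110% in these data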;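 further: higher means more STAT3 reporter activation so hits are non-selective activators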
# Numbers stand for hits; . = inactive; / = not tested or not shown. Only some compounds are listed: those with a hit (about 4.9% of all), similar ones and a draw of the others.
SMILES,APP 5'UTR act,STAT3 blocker,STAT1 act,NF-kB expr up,STAT3 act,STAT1 blocker,STAT1 act conf,NFkB act,STAT3 act STAT1c
NNC(=O)c1ccc2nc(-c3ccc(Br)cc3)cn2c1,.,.,162,.,.,.,208,.,115
Cc1ccc(C(=O)N2CCc3ccccc32)o1,159,.,165,.,.,.,183,.,.
CCCNC(=O)c1cc(-c2ccc(OC)cc2)on1,.,.,152,6.8,.,.,170,134,.
Cc1ccc2[nH]c(-c3cccc(N)c3)cc2c1,152,.,183,.,.,.,213,146,.
Cc1ccc(NC(=O)c2noc3c2CCCCC3)cc1C,237.3,.,198.2,4.86,.,.,270.7,.,.
CC(=O)Nc1ccc(-c2csc(Nc3cccc(C)n3)n2)cc1,167.6,.,159.9,6.15,.,.,183.9,.,.
CC(C)N1CSC(=S)N(Cc2ccccc2)C1,.,.,.,.,.,.,/,/,/
CC(=O)c1cn(CC(=O)Nc2c(C)cccc2C)c2ccccc12,.,.,.,.,.,.,/,/,/
Brc1ccc(-c2cn3c(n2)SCC3)cc1,157.2,.,166.0,5.16,.,.,199.2,136.8,.
CC(C)(C)c1csc(NC(=O)c2ccncc2)n1,.,.,.,.,.,.,/,/,/
O=c1c(Br)c(Br)cnn1-c1ccccc1,.,.,177.1,.,.,.,.,.,.
O=C(Nc1nc2ccccc2[nH]1)C1CCCO1 (configuration not stated),.,.,.,.,.,.,/,/,/
Cc1ccc(S(=O)(=O)Nc2ccc(-c3nc4cc(NS(=O)(=O)c5ccc(C)cc5)ccc4o3)cc2)cc1,.,.,.,.,.,.,/,/,/
COc1cccc(Oc2ccc3nnc(C(F)(F)F)n3n2)c1,.,.,.,.,.,.,/,/,/
O=C(Nc1ncccn1)c1ccc([N+](=O)[O-])cc1,.,.,.,.,.,.,/,/,/
Cc1ccccc1NC(=S)c1nc2ccccc2[nH]1,.,.,.,.,.,.,/,/,/
CC(C)c1ccc(NCCC(=O)c2cccs2)cc1,.,.,.,.,.,.,/,/,/
CCOC(=O)c1cc(NC(=O)Nc2ccccn2)c(C)nc1C,.,.,.,.,.,.,/,/,/
CCOc1c(Cl)cc(C(=O)Nc2cccc(C(=O)O)c2)cc1Cl,.,.,.,.,.,.,/,/,/
CC(=O)N(c1nc(CCl)cs1)c1c(C)cc(C)cc1C,.,.,.,.,.,.,/,/,/
O=C(NCCC1=CCCCC1)c1ccc(F)cc1,210,.,166,.,.,.,200,.,.
N#C/C(=C\c1ccc(N2CCOCC2)cc1)c1ccccc1,208,.,174,.,.,.,226,143,.
CCC(=O)Nc1ccc(-c2nnc(-c3ccccc3)o2)cc1,210,.,163,.,.,.,220,.,113
Cc1nnc(N/N=C/c2ccco2)n1N,.,.,.,.,.,.,/,/,/
COc1ccc(Cl)cc1NC(=O)Cn1c(NCCO)nc2ccccc21,.,.,.,.,.,.,/,/,/
CC1=CN2C(=N)/C(=C/c3ccc(C)o3)C(=O)N=C2S1,160.8,.,201.1,4.3,.,.,249.4,141.3,.
COc1ccc(C(=O)Nc2nc3ccccc3s2)cc1OC,139,.,174,3.6,.,.,227,155,114
N#Cc1ccsc1NC(=O)COC(=O)c1ccc(NC(N)=O)cc1,.,.,166,.,.,.,199,137,141
